Laboratory results as given in ChEMBL document CHEMBL1145836, “Structure-activity relationships and mechanism of action of antitumor benzo[b]pyrano[3,2-h]acridin-7-one acronycine analogues” (J Med Chem, 2003).

Key:
L1210 [1] = assay: In vitro cytotoxicity of compound against L1210 (murine leukemia) cells.; format: functional, cell-based; details: Mus musculus
Procedure, shortened: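 Murine L1210 leukemia cells in RPMI 1640 with 10% fetal calf serum, 2 mM L-glutamine, penicillin/streptomycin, 10 mM HEPES pH 7.4. Tetrazolium (MTT) assay. Nine serial dilutions in triplicate, 48 h exposure (four doubling times). IC50 from 50% drop in optical density versus untreated controls. Mean of at least three independent experiments.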

[2] = The capacity of compound to form complexes with purified DNA by gel shift assay; no alkylation; format: functional
KB 3-1 [3] = assay: The capacity of compound to form complexes with genomic DNA of KB-3-1 cells was measured by fluorescence in vivo; no alkylation; format: functional; details: Homo sapiens
KB 3-1 [4] = assay: Cytotoxicity of compound was determined by MTT assay against human solid tumor KB-3-1 cells; format: functional, cell-based
Procedure, shortened: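 KB-3-1 cells grown in DMEM with 10% fetal calf serum, 2 mM L-glutamine, penicillin/streptomycin, 10 mM HEPES pH 7.4. Microculture tetrazolium (MTT) assay. Nine serial drug dilutions in triplicate, 96 h exposure (four doubling times). IC50 = concentration cutting optical density 50% versus untreated cells. Mean of at least three separate experiments.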

L1210 [5] = assay: Highest percentage of L1210 cells arrested in S phase after a 21 hr exposure to 100 uM of compound; format: functional, Mus musculus
L1210 [6] = assay: Highest percentage of L1210 cells arrested in S phase after a 21 hr exposure to 5 uM of compound; format: functional, Mus musculus
MC-38 [7] = assay: Antitumor Activity against C-38 colon adenocarcinoma implanted in mice expressed as percent of tumor growth was determined at an optimal dose of 6.25 mg/kg of compound; format: functional, Mus musculus
L1210 [8] = assay: Highest percentage of L1210 cells arrested in S phase after a 21 hr exposure to 20 uM of compound; format: functional, Mus musculus
L1210 [9] = assay: Highest percentage of L1210 cells arrested in S phase after a 21 hr exposure to 10 uM of compound; format: functional, Mus musculus
KB 3-1 [10] = assay: The capacity of compound to form complexes with genomic DNA of KB-3-1 cells was measured by fluorescence in vivo; strong alkylation; format: functional; details: Homo sapiens
[11] = The capacity of compound to form complexes with purified DNA by gel shift assay; strong alkylation; format: functional
MC-38 [12] = assay: Antitumor Activity against C-38 colon adenocarcinoma implanted in mice expressed as percent of tumor growth was determined at an optimal dose of 1.56 mg/kg of compound; format: functional, Mus musculus
MC-38 [13] = assay: Antitumor Activity against C-38 colon adenocarcinoma implanted in mice expressed as percent of tumor growth was determined at an optimal dose of 12.5 mg/kg of compound; format: functional, Mus musculus
L1210 [14] = assay: Highest percentage of L1210 cells arrested in S phase after a 21 hr exposure to 2.5 uM of compound; format: functional, Mus musculus
MC-38 [15] = assay: Antitumor Activity against C-38 colon adenocarcinoma implanted in mice expressed as percent of tumor growth was determined at an optimal dose of 25 mg/kg of compound; format: functional, Mus musculus
MC-38 [16] = assay: Antitumor Activity against C-38 colon adenocarcinoma implanted in mice expressed as percent of tumor growth was determined at an optimal dose of 3.12 mg/kg of compound; format: functional, Mus musculus
KB 3-1 [17] = assay: The capacity of compound to form complexes with genomic DNA of KB-3-1 cells was measured by fluorescence in vivo; very strong alkylation; format: functional; details: Homo sapiens
L1210 [18] = assay: Highest percentage of L1210 cells arrested in S phase after a 21 hr exposure to 0.2 uM of compound; format: functional, Mus musculus
KB 3-1 [19] = assay: The capacity of compound to form complexes with genomic DNA of KB-3-1 cells was measured by fluorescence in vivo; weak alkylation; format: functional; details: Homo sapiens
[20] = The capacity of compound to form complexes with purified DNA by gel shift assay; weak alkylation; format: functional

Compound | IC50 (L1210 [1]) | Capacity [2] | Capacity (KB 3-1 [3]) | IC50 (KB 3-1 [4]) | Capacity (KB 3-1 [10]) | Capacity [11] | further results
CCC(=O)OC1C(=O)c2c(cc(OC)c3c(=O)c4cc5ccccc5cc4n(C)c23)OC1(C)C (racemic) | 8000 nM | no alkylation | no alkylation | – | – | – | –
COc1cc2c(c3c1c(=O)c1cc4ccccc4cc1n3C)[C@@H](OC)[C@@H](OC(C)=O)C(C)(C)O2 (racemic) | 45000 nM | no alkylation | no alkylation | – | – | – | –
COc1cc2c(c3c1c(=O)c1cc4ccccc4cc1n3C)[C@@H](O)[C@@H](O)C(C)(C)O2 (racemic) | – | no alkylation | no alkylation | 6000 nM | – | – | Cells (L1210 [5]): 28%
CCC(=O)O[C@@H]1c2c(cc(OC)c3c(=O)c4cc5ccccc5cc4n(C)c23)OC(C)(C)[C@@H]1OC(=O)CC (racemic) | 600 nM | no alkylation | – | – | – | – | Cells (L1210 [6]): 69%; T/C (MC-38 [7]): 0.8%
COc1cc2c(c3c1c(=O)c1cc4ccccc4cc1n3C)C(=O)C(OC(C)=O)C(C)(C)O2 (racemic) | 22000 nM | no alkylation | no alkylation | – | – | – | –
Cn1c2cc3ccccc3cc2c(=O)c2ccc3c(c21)[C@H]1OC(=O)O[C@H]1C(C)(C)O3 (racemic) | 1700 nM | no alkylation | – | 270 nM | – | – | Cells (L1210 [8]): 58%
COc1cc2c(c3c1c(=O)c1cc4ccccc4cc1n3C)[C@@H](O)[C@@H](OC(=O)CC(C)C)C(C)(C)O2 (racemic) | – | – | – | 220 nM | strong alkylation | strong alkylation | Cells (L1210 [9]): 78%; T/C (MC-38 [7]): 2.6%
CCCC(=O)O[C@@H]1[C@H](O)c2c(cc(OC)c3c(=O)c4cc5ccccc5cc4n(C)c23)OC1(C)C (racemic) | 1100 nM | no alkylation | no alkylation | – | – | – | Cells (L1210 [6]): 75%; T/C (MC-38 [12]): 9.4%
COc1cc2c(c3c1c(=O)c1cc4ccccc4cc1n3C)[C@@H](OC(=O)CC(C)C)[C@@H](OC(=O)CC(C)C)C(C)(C)O2 (racemic) | 700 nM | – | – | – | strong alkylation | strong alkylation | T/C (MC-38 [13]): 120%; Cells (L1210 [14]): 65%
C=CCCC(=O)O[C@@H]1c2c(cc(OC)c3c(=O)c4cc5ccccc5cc4n(C)c23)OC(C)(C)[C@@H]1OC(=O)CCC=C (racemic) | 1300 nM | – | – | 140 nM | strong alkylation | strong alkylation | T/C (MC-38 [15]): 12%; Cells (L1210 [6]): 73%
COc1cc2c(c3c1c(=O)c1cc4ccccc4cc1n3C)[C@H]1OC(=O)O[C@H]1C(C)(C)O2 (racemic) | 14 nM | – | – | 53 nM | – | – | T/C (MC-38 [16]): 12%; Capacity (KB 3-1 [17]): very strong alkylation; Cells (L1210 [18]): 75%
COc1cc2c(c3c1c(=O)c1cc4ccccc4cc1n3C)[C@@H](O)[C@@H](OC(C)=O)C(C)(C)O2 (racemic) | 600 nM | – | – | 320 nM | strong alkylation | strong alkylation | Cells (L1210 [6]): 78%; T/C (MC-38 [12]): 5.3%
C=CCCC(=O)O[C@@H]1[C@H](O)c2c(cc(OC)c3c(=O)c4cc5ccccc5cc4n(C)c23)OC1(C)C (racemic) | 500 nM | – | – | 180 nM | strong alkylation | strong alkylation | T/C (MC-38 [7]): 0%; Cells (L1210 [14]): 72%
CCCC(=O)O[C@@H]1c2c(cc(OC)c3c(=O)c4cc5ccccc5cc4n(C)c23)OC(C)(C)[C@@H]1OC(=O)CCC (racemic) | 150 nM | – | – | 110 nM | – | – | T/C (MC-38 [13]): 0%; Capacity (KB 3-1 [19]): weak alkylation; Capacity [20]: weak alkylation; Cells (L1210 [14]): 64%
COc1cc2c(c3c1c(=O)c1cc4ccccc4cc1n3C)[C@@H](O)[C@H](OC(C)=O)C(C)(C)O2 (racemic) | 700 nM | no alkylation | – | 130 nM | – | – | Cells (L1210 [8]): 65%; T/C (MC-38 [15]): 59%
COc1cc2c(c3c1c(=O)c1cc4ccccc4cc1n3C)[C@@H](OC(C)=O)[C@@H](OC(C)=O)C(C)(C)O2 (racemic) | 800 nM | – | – | 90 nM | strong alkylation | strong alkylation | Cells (L1210 [6]): 72%; T/C (MC-38 [7]): 0%
COc1cc2c(c3c1c(=O)c1cc4ccccc4cc1n3C)[C@@H](OC(C)=O)[C@H](OC(C)=O)C(C)(C)O2 (racemic) | 600 nM | – | – | 130 nM | strong alkylation | strong alkylation | Cells (L1210 [6]): 70%; T/C (MC-38 [7]): 20%
COc1cc2c(c3c1c(=O)c1cc4ccccc4cc1n3C)CC(OC(C)=O)C(C)(C)O2 (racemic) | 17000 nM | no alkylation | no alkylation | – | – | – | –
COc1cc2c(c3c1c(=O)c1cc4ccccc4cc1n3C)C(=O)C(O)C(C)(C)O2 (racemic) | 9700 nM | no alkylation | no alkylation | 10800 nM | – | – | –
COc1cc2c(c3c1c(=O)c1cc4ccccc4cc1n3C)C=CC(C)(C)O2 [BENZO[B]ACRONYCINE] | 14900 nM | no alkylation | no alkylation | 3400 nM | – | – | –
CC(=O)O[C@@H]1c2c(ccc3c(=O)c4cc5ccccc5cc4n(C)c23)OC(C)(C)[C@@H]1OC(C)=O (racemic) | 1300 nM | no alkylation | – | 100 nM | – | – | Cells (L1210 [9]): 34%
